These results are taken from ChEMBL document CHEMBL1128398, “Structure-activity relationship of alpha-galactosylceramides against B16-bearing mice” (1995).

The species entered for assay [1] is Homo sapiens. The assay can be described thus: Lymphocyte Proliferation Stimulatory effect on human umbilical cord blood at 1 ng/mL and measured for [3H]TdR (tritium-thymidine) uptake (percent of control). The assay is classed as functional. The gist of the method:
(§1)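 Mononuclear cells were isolated from human peripheral blood or umbilical cord blood and plated at 1 × 10^5 cells/well in RPMI 1640 with 10% autologous plasma, with compound. After 4 days of incubation, a 6 h [3H]TdR pulse was given and uptake was counted by scintillation. Run in triplicate.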

For assay [2], the species on record is Mus musculus. Briefly: Lymphocyte Proliferation Stimulatory effect on Allogenic MLR at 1 ng/tritium-thymidine) uptake (percent of control). In kind it is functional. The method in brief: (§2)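 Responders were BALB/c spleen cells and stimulators were C57BL/6 spleen cells pretreated with MMC (50 μg/mL, 30 min). Both were plated at 1 × 10^5 cells in 10% FCS RPMI 1640, with compounds added at plating. Culture was at 37 °C in 5% CO2 for 2–3 days, then a 6 h [3H]TdR pulse with scintillation counting. Run in triplicate.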

The test system of assay [3] is B16. The assay can be described thus: Tumor Growth Inhibitory effect (TGIR) on mice subcutaneously inoculated with B16 cells (compound plus MMC). The assay is classed as functional, Mus musculus. Details: concentration or dose not given beside the values. The method in brief: (§3)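 Groups of six female BDF1 mice received B16 melanoma (1 × 10^6 cells/mouse) s.c. on day 0. AGL analogues were given i.v. at 100 μg/kg on days 1, 5 and 9, and MMC at 5 mg/kg i.p. on day 1; controls were untreated. Tumor volume (length × width × height/2, by callipers) was read on days 8, 12, 16 and 20. TGIR = [1 − mean test volume/mean control volume] × 100, and the maximum value is reported.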

Assay [4] is filed under the species Mus musculus. The assay can be described thus: Lymphocyte Proliferation Stimulatory effect on Allogenic MLR at 0.1 ng/mL and measured for [3H]TdR (tritium-thymidine) uptake (percent of control). The assay is classed as functional. The gist of the method: as §2
In assay [5] the test system is B16. The assay can be described thus: Tumor Growth Inhibitory effect (TGIR) on mice subcutaneously inoculated with B16 cells (compound alone (single)). Also noted: concentration or dose not given beside the values. The assay is classed as functional, Mus musculus. The gist of the method: as §3
The species named for assay [6] is Mus musculus. Briefly: Lymphocyte Proliferation Stimulatory effect on Allogenic MLR at 10 ng/mL and measured for [3H]TdR (tritium-thymidine) uptake (percent of control). The assay is classed as functional. The method in brief:
as §2

For assay [7], the species on record is Homo sapiens. Briefly: Lymphocyte Proliferation Stimulatory effect on human umbilical cord blood at 100 ng/mL and measured for [3H]TdR (tritium-thymidine) uptake (percent of control). The assay is classed as functional. The gist of the method: as §1
Assay [8] has as its system B16. The assay can be described thus: Tumor Growth Inhibitory effect (TGIR) on mice subcutaneously inoculated with B16 cells (chemotherapeutic agent, mitomycin C (MMC)). In kind it is functional, Mus musculus. Details: concentration or dose not given beside the values. The gist of the method: as §3
The species entered for assay [9] is Homo sapiens. The assay can be described thus: Lymphocyte Proliferation Stimulatory effect on human umbilical cord blood at 10 ng/mL and measured for [3H]TdR (tritium-thymidine) uptake (percent of control). The assay is classed as functional. The method in brief: as §1
The species entered for assay [10] is Homo sapiens. The assay can be described thus: Lymphocyte Proliferation Stimulatory effect on human peripheral blood at 1 ng/mL and measured for [3H]TdR (tritium-thymidine) uptake (percent of control). In kind it is functional. The method in brief:
as §1

The species named for assay [11] is Homo sapiens. Briefly: Lymphocyte Proliferation Stimulatory effect on human peripheral blood at 100 ng/mL and measured for [3H]TdR (tritium-thymidine) uptake (percent of control). The assay is classed as functional. The gist of the method:
as §1

Assay [12] is filed under the species Homo sapiens. The assay can be described thus: Lymphocyte Proliferation Stimulatory effect on human peripheral blood at 10 ng/mL and measured for [3H]TdR (tritium-thymidine) uptake (percent of control). In kind it is functional. The method in brief: as §1
The species named for assay [13] is Mus musculus. Briefly: Lymphocyte Proliferation Stimulatory effect on Allogenic MLR at 100 ng/mL and measured for [3H]-TdR (tritium-thymidine) uptake (percent of control). The assay is classed as functional. The gist of the method: as §2
Assay [14] is filed under the species Mus musculus. Briefly: Lymphocyte Proliferation Stimulatory effect was tested on mouse spleen cells and evaluated for at 6 h [3H]TdR (tritium-thymidine) pulse and uptake into cells at 10 ng/mL. In kind it is functional. The method in brief:
(§4)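 BALB/c spleen cells (2 × 10^5 cells/well, no stimulator cells) were cultured in 10% FCS RPMI 1640 with compound at 37 °C in 5% CO2 for 2–3 days. A 6 h [3H]TdR pulse followed, and uptake was counted by liquid scintillation. Run in triplicate.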

Assay [15] relates to Mus musculus. Briefly: Compound is administered at days 6, 10, and 14.Tumor volume of each mouse is measured on days 8, 12, 16 and 20(compound plus MMC). The assay is classed as functional.
Assay [16] relates to Mus musculus. The assay can be described thus: Compound is administered at days 6, 10, and 14.Tumor volume of each mouse is measured on days 8, 12, 16 and 20(compound alone (single)). In kind it is functional.
For assay [17], the species on record is Mus musculus. The assay can be described thus: Lymphocyte Proliferation Stimulatory effect was tested on mouse spleen cells and evaluated for at 6 h [3H]TdR (tritium-thymidine) pulse and uptake into cells at 100 ng/mL. In kind it is functional. The gist of the method:
as §4

The species named for assay [18] is Mus musculus. The assay can be described thus: Lymphocyte Proliferation Stimulatory effect on Allogenic MLR at 1 ng/mL and measured for [3H]TdR (tritium-thymidine) uptake (percent of control). The assay is classed as functional. The gist of the method:
as §2

For assay [19], the system named is Mus musculus. Briefly: Compound is administered at days 6, 10, and 14.Tumor volume of each mouse is measured on days 8, 12, 16 and 20(chemotherapeutic agent, mitomycin C (MMC)). The assay is classed as functional.
The species named for assay [20] is Mus musculus. The assay can be described thus: Lymphocyte Proliferation Stimulatory effect was tested on mouse spleen cells and evaluated for at 6 h [3H]TdR (tritium-thymidine) pulse and uptake into cells at 1 ng/mL. The assay is classed as functional. The method in brief:
as §4

Turning to `CCCCCCCCCCCCCCCCCCCCCCCCCC(=O)N[C@@H](CO[C@H]1O[C@H](CO)[C@H](O)[C@H](O)[C@H]1O)[C@H](O)[C@H](O)CCCCCCCCCCCCCC` [RGI-7000], the Control in [1] is on record as 398%; in assay [2] it was 200%; in assay [3], 86.7%; in assay [4] it was 125%; in assay [5] it was 53.8%; in assay [6], 251%. In addition, the Control in [7] is listed as 581%; in assay [9], 663%; in assay [10] it was 356%; in [11] it was 590%; in assay [12], 389%; in [13], 283%. Further, the “Tumor growth inhibition ratio (max TGIR)” value in assay [8] came to 67.6%.
For `CCCCCCCCCCCCCCCCCCCCCCCC[C@@H](O)C(=O)N[C@@H](CO[C@H]1O[C@@H](CO)[C@H](O)[C@H](O)[C@@H]1O)[C@H](O)[C@H](O)CCCCCCCCCCCCCC`, the Control in assay [1] was found to be 382%; in [14] it was 437%; in assay [3] it was 97.7%; in assay [15], 85%; in assay [4], 118%; in assay [16] it was 69.8%. Further, the Control in [5] is on record as 92.8%; in [6] it was 250%; in assay [7], 586%; in assay [17], 620%; in [18], 180%; in assay [19], 67.6%. For the same compound, the Control worked out at 582% in assay [9]; 203% in assay [20]; 332% in assay [10]; 470% in assay [11]; 352% in assay [12]; 280% in [13]. In addition, the “Tumor growth inhibition ratio (max TGIR)” value in assay [8] came out at 87.3%.
